In brackets after ≈: the same amount, converted by molar mass.
Key:
Type in all cases: functional, cell-based
[1] = Cytotoxicity against rat HSC-T6 cells after 44 hrs by MTT assay
Method in brief: (§1)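 Exponential-phase cells seeded at 5 × 10⁴ per well and preincubated 24 h at 37 °C, 5% CO₂. Test agent added in triplicate at final 10, 50 and 100 μg/mL, incubated 44 h at 37 °C. MTT then added for 4 h at 37 °C, absorbance read at 490 nm. IC50 derived from percentage inhibition by linear regression.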

HeLa = assay: Cytotoxicity against human HeLa cells after 44 hrs by MTT assay; method in brief: as §1
B16 = assay: Cytotoxicity against mouse B16 cells after 44 hrs by MTT assay; method in brief: as §1
[2] = Rattus norvegicus, HSC-T6, 44 h, read-out: IC50
[3] = Homo sapiens, HeLa, 44 h, read-out: IC50
[4] = Mus musculus, B16, 44 h, read-out: IC50

| SMILES | IC50 [1, 2] [µg/mL] | IC50 (HeLa; [3]) [µg/mL] | IC50 (B16; [4]) [µg/mL] | IC50 ([1]; hsc-t6) | IC50 (B16; b16) | IC50 (HeLa; hela) |
| --- | --- | --- | --- | --- | --- | --- |
| CC(=O)OC[C@@]1(C(=O)O)CCC[C@@]2(C)[C@@H]3CC[C@H]4C[C@@]3(CC[C@H]12)C[C@H]4COC(=O)C(C)C | 24.6 (≈ 54.8 µM) | 24.6 (≈ 54.8 µM) | 22.8 (≈ 50.8 µM) | – | – | – |
| CC1(C)OC[C@@H]([C@]2(C)C=C3CC[C@@H]4C(C)(C)[C@H](O)CC[C@@]4(C)C3CC2)O1 (stereo partly drawn) | 12.6 (≈ 34.8 µM) | 11.7 (≈ 32.3 µM) | 7.8 (≈ 21.5 µM) | – | – | – |
| C[C@@]12CCC[C@@](C)(C(=O)O)[C@H]1CC[C@@]13C[C@H](CC[C@H]12)[C@@](O)(CO)C3 | > 100 | > 100 | > 100 | – | – | – |
| CC1(C)[C@H](O)CC[C@@]2(C)[C@@H]3CC[C@](C)([C@@H](O)CO)C=C3CC[C@H]12 [DARUTIGENOL] | – | > 100 | – | Not Active | Not Active | – |
| C[C@@]1(CO)C[C@@H](O)C[C@@]2(C)[C@@H]3CC[C@](C)([C@@H](O)CO)C=C3CC[C@H]12 [KIRENOL] | > 100 | – | > 100 | – | – | Not Active |
| CC(=O)O[C@H]1C(=O)[C@@]2(C)[C@H]([C@H](OC(=O)c3ccccc3)[C@]3(O)C[C@H](OC(=O)[C@H](O)[C@@H](NC(=O)c4ccccc4)c4ccccc4)C(C)=C1C3(C)C)[C@]1(OC(C)=O)CO[C@@H]1C[C@@H]2O [PACLITAXEL] | 0.75 (≈ 0.878 µM) | 0.61 (≈ 0.714 µM) | 0.63 (≈ 0.738 µM) | – | – | – |

Source: ChEMBL document CHEMBL1153750, “ent-kaurane and ent-pimarane diterpenoids from Siegesbeckia pubescens” (J Nat Prod, 2010)
